Assay [1] has as its system MRC5. Put plainly: Antiproliferative activity against human MRC5 cells by MTT assay. The assay is classed as cell-based. The gist of the method: (§1)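 MTT colour formation, shown to be directly proportional to viable cell number counted by Trypan blue, was used to read growth of SK-N-MC neuroepithelioma or mortal MRC-5 fibroblast cells. IC50 values are given as mean ± SD of 3 experiments.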
Background: Tetrazolium dyes change colour on reduction, which living cells bring about.

In assay [2] the test system is SK-N-MC. Put plainly: Antiproliferative activity against human SK-N-MC cells by MTT assay. The assay is classed as functional, cell-based. In outline: as §1
For assay [3], the system named is SK-N-MC. Nature of the assay: Inhibition of cellular iron uptake from 59Fe]transferrin in human SK-N-MC cells at 50 uM relative to control. The note with it: values are per cent of control. The assay is classed as functional. The gist of the method:
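Cells were co-incubated for 3 h at 37 °C with 59Fe-transferrin (0.75 µM) plus chelator (50 µM), then washed four times in ice-cold PBS. Pronase (1 mg/mL, 30 min, 4 °C) stripped membrane-bound 59Fe, and the Pronase-insensitive fraction was counted as internalized. Values are % of control, mean ± SD of 3 experiments with 3 determinations each.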

Assay [4] relates to SK-N-MC. Put plainly: Effect on iron efflux in human SK-N-MC cells assessed as cellular iron release. Further details: concentration or dose not given beside the values. The assay is classed as functional. In outline:
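SK-N-MC cells were prelabeled with 59Fe-transferrin (0.75 µM) for 3 h at 37 °C, washed four times with ice-cold PBS, then incubated with chelator (50 µM). Overlying medium was separated from cells, and released versus retained 59Fe was gamma-counted in supernatant and cell pellet. Mean ± SD of 3 experiments, 3 determinations each.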

A value given as a limit tells only on which side of the number the result lay.

The term IC50 denotes the concentration that gives 50% inhibition. On to `S=C(N/N=C(/c1ccccc1)c1ccccn1)c1ccccc1`, for which the figures for the IC50 in assay [1] and in assay [2] were 530 nM and 11 nM, respectively. In the case of `S=C(NN=C(c1ccccn1)c1ccccn1)c1ccccc1`, the response, % of control at 50 µM in assay [3] came to 20%. The Activity in assay [4] worked out at 37%. Moreover, the IC50 in assay [1] was determined as 750 nM; in assay [2], 12 nM. On to `Oc1ccc2ccccc2c1/C=N/NC(=S)c1ccccc1`, for which the response, % of control at 50 µM in assay [3] worked out at 20%. Also, the Activity in assay [4] turned out to be 37%. Besides, the IC50 in assay [1] was 3890 nM; in assay [2], 2530 nM.

In assay [2], `O=C(N/N=C/c1c(O)ccc2ccccc12)c1ccccc1` gave an IC50 of 990 nM. Consider `Cc1ncc(CO)c(/C=N/NC(=S)c2ccccc2)c1O` [PYRIDOXAL THIOBENZOYL HYDRAZONE], for which the values for the IC50 in assay [1] and in assay [2] were above 80000 nM and 58200 nM, respectively.

`O=C(NN=C(c1ccccn1)c1ccccn1)c1ccccc1` returned an IC50 in assay [2] of 1240 nM.

As for `CC(=O)N(O)CCCCCNC(=O)CCC(=O)N(O)CCCCCNC(=O)CCC(=O)N(O)CCCCCN` [DEFEROXAMINE], the Activity in assay [4] was 17%. Also, half-maximal inhibition in assay [2] (IC50) required 14200 nM. In turn, `NC(=S)N/N=C/c1ncccc1N` [TRIAPINE] showed an IC50 in assay [2] of 540 nM. As for `CN(C)C(=S)NN=C(c1ccccn1)c1ccccn1`, the Activity in assay [4] is recorded as 44%. Moreover, in assay [2], the IC50 came to 2 nM. The like results for `O=C(N/N=C/c1c(O)ccc2ccccc12)c1ccncc1` were, in that order, 44% and 590 nM. Consider `Cc1ncc(CO)c(/C=N/NC(=O)c2ccncc2)c1O` [PYRIDOXAL ISONICOTINOYL HYDRAZONE], for which the Activity in assay [4] is given as 44%.

Take `Oc1ccccc1/C=N/NC(=S)c1ccccc1` [SALICYLALDEHYDE THIOBENZOYL HYDRAZONE]: the response, % of control at 50 µM in assay [3] was 20%. Also, the Activity in assay [4] turned out to be 37%. For the same compound, the results for the IC50 in assay [1] and in assay [2] were 57000 nM and 24500 nM, respectively. For the compound `O=C(N/N=C/c1ccccc1O)c1ccccc1` [SALICYLALDEHYDE BENZOYL HYDRAZONE], 3230 nM corresponded to half-maximal inhibition in assay [2] (IC50). For `O=C(N/N=C(/c1ccccc1)c1ccccn1)c1ccccc1`, it took 1470 nM to reach half-maximal inhibition in assay [2] (IC50). Same read-out and setting: the same measure for `Cc1ncc(CO)c(/C=N/NC(=O)c2ccccc2)c1O` [PYRIDOXAL BENZOYL HYDRAZONE]: 31800 nM.

Values taken from ChEMBL document CHEMBL1138273, “Design, synthesis, and characterization of new iron chelators with anti-proliferative activity: structure-activity relationships of novel thiohydrazone analogues” (J Med Chem, 2007).
